Data: article PMC6474823 (Molecular cell, 2019)

Legend:
[1] = molecular target: Src^3D WT (Homo sapiens, UniProt P12931); experiment: Inhibitor IC50 determination, fluorescent SFK peptide kinase assay; type: biochemical; details: 1 mM ATP
In short: (§1)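 Kinase concentrations were set in the linear range by prior titration: Src3D WT or V284C at 7.5 nM, Hck3D WT or V284C at 5 nM. Kinase was incubated 30 min with test compound (30 μM top, 3-fold serial dilutions, 10 points) and 1 mM ATP in HEPES pH 7.5 buffer with MgCl2, EGTA, BSA, vanadate and BME. Then 20 μM pyrene-labelled SFK peptide was added for 2 h. Fluorescence was read at ex 344/em 405 nm, in triplicate.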

[2] = molecular target: Src^3D V284C (Homo sapiens, UniProt P12931, V284C); experiment: as above; type: biochemical; details: 1 mM ATP
In short: as §1

[3] = molecular target: Hck^3D WT (Homo sapiens, UniProt P08631); experiment: as above; type: biochemical; details: 1 mM ATP
In short: as §1

[4] = system: kinases in lysates of HEK293T cells expressing Hck^FLAG V284C; experiment: Kinobead kinome profiling of CystIMATIK probes; type: binding, human; details: 10 μM probe vs DMSO, ~220 kinases enriched
[5] = molecular target: Src^FLAG V284C (Homo sapiens, UniProt P12931, V284C); experiment: SH3 domain pulldown assay with inhibitor-treated cells; type: cell-based; details: HEK293 cells treated with 10 μM probe for 2 h; immobilized SH3 domain ligand
In short: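 HEK293T cells expressing SrcFLAG V284C were treated with 10 μM test compound for 2 h. They were then PBS-washed and lysed for 20 min on ice in modified RIPA (pH 7.8, 1% IGEPAL, protease/phosphatase inhibitors, 10 μM compound). Lysates were cleared at 17,000x g, 4 °C, then incubated with SNAP-immobilized SH3 ligand resin, rotating at room temperature for 1 h. Retained Src was quantified by anti-FLAG blotting, n=3.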

[6] = system: Src^GFP V284C-expressing SYFs; experiment: Membrane blebbing microscopy; type: cell-based, murine; details: for membrane blebbing: 15 min treatment, 3 μM 2 or 10 μM 3 (1, 3 or 10 μM 3 for dose dependence)
In short: (§2)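 SYF cells were seeded on glass slides at 2×10^4 and transfected 24 h later with turbofectin (3:1 μL:μg DNA). At 24 h post-transfection, cells were exposed to test compound for 15 min; where indicated, 10 μM ROCK inhibitor was given for 2 h beforehand. Cells were PBS-washed, fixed in 4% paraformaldehyde for 15 min, and stained with NucBlue and Alexa647-wheat-germ agglutinin for 15 min. The fraction of cells showing blebs was scored.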

[7] = system: SYFs expressing Src^GFP WT; experiment: Membrane blebbing microscopy; type: cell-based, murine; details: 10 μM 3, 15 min; Src^GFP WT resistant to probes
[8] = system: Src^GFP G2A/V284C-expressing SYFs; experiment: Membrane blebbing microscopy; type: cell-based, murine; details: 10 μM 3, 15 min; non-myristoylatable Src
In short: as §2

[9] = system: Fyn^myr V284C-expressing SYFs; experiment: Membrane blebbing microscopy; type: cell-based, murine; details: 10 μM 3, 15 min
In short: as §2

[10] = molecular target: Src^FL K445C (Homo sapiens, UniProt P12931, K445C); experiment: Isotope-coded maleimide labeling and mass spectrometry; details: 5 μM inhibitor
In short: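 Purified SrcFL K445C was diluted to 800 nM in HEPES pH 7.6 buffer with 5% glycerol and 0.02% DDM. It was incubated with 5 μM test compound at 25 °C for 30 min, then labelled with 1 mM heavy or light N-ethyl maleimide at 25 °C for 30 min. The reaction was quenched with 10 mM DTT. Heavy and light reactions were mixed, and protein was precipitated with deoxycholate/TCA on ice before mass spectrometry.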

Hck^3D WT, sequence (P08631 81-526): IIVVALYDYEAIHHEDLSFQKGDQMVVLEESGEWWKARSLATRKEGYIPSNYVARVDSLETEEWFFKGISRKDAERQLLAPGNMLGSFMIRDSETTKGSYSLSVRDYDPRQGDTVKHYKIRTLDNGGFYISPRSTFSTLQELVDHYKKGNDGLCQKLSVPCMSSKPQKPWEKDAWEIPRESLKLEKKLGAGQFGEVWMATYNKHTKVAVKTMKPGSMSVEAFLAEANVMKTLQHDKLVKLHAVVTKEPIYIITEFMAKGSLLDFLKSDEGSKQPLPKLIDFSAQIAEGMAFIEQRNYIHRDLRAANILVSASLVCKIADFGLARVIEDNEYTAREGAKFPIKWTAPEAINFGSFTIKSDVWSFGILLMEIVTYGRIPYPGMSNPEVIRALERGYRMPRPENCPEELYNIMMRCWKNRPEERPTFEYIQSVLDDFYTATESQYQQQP

| Compound | inhibition of WT Src (IC50, Figure 4C) [1] | inhibition of Src V284C (IC50, Figure 4C) [2] | inhibition of WT Hck (IC50, Figure 4C) [3] | kinases depleted from Kinobead matrix (selectivity) [4] | SH3 domain accessibility (retained Src in SH3 pulldown) [5] | membrane blebbing after pre-treatment with 2 prior to addition of 3 ([6]; 3 μM 2 for 15 min, then 10 μM 3 for 15 min) | membrane blebbing [6] | membrane blebbing [7] | membrane blebbing [8] | membrane blebbing [9] | maleimide labeling of control cysteine residue, 6 complex vs 5 complex ([10]; control peptide) | K445C maleimide labeling, open (6) compared to closed (5) conformation ([10]; αF peptide, ratio 6 complex vs 5 complex) |
| --- | --- | --- | --- | --- | --- | --- | --- | --- | --- | --- | --- | --- |
| COCCn1c(/C=C(/C#N)C(=O)NC(C)C)c(-c2ccc(Cl)cc2)c2c(N)ncnc21 [compound 1, (E)- & (Z)-3-(4-Amino-5-(4-chlorophenyl)-7-(2-methoxyethyl)-7H-pyrrolo[2,3-d]pyrimidin-6-yl)-2-cyano-N-isopropylacrylamide] | insensitive | potently inhibited | insensitive | Hck^FLAG V284C was the only kinase among the ~220 enriched that was depleted | – | – | – | – | – | – | – | – |
| COCCn1c(/C=C(/C#N)C(=O)NC(C)C)c(-c2ccc(Oc3ccccc3)cc2)c2c(N)ncnc21 [compound 2, (E)- & (Z)-3-(4-Amino-7-(2-methoxyethyl)-5-(4-phenoxyphenyl)-7H-pyrrolo[2,3-d]pyrimidin-6-yl)-2-cyano-N-isopropylacrylamide] | minimal inhibition | potently inhibited | minimal inhibition | Hck^FLAG V284C was the only kinase among the ~220 enriched that was depleted | minimal pulldown | levels of blebbing comparable to cells treated with DMSO or 2 alone | minimally affected | – | – | – | – | – |
| CNC(=O)C(C#N)=Cc1c(C#Cc2cc(NC(=O)c3cccc(C(F)(F)F)c3)ccc2C)c2cncnc2n1CCOC [compound 3, (E)- and (Z)-N-(3-((6-(2-cyano-3-(methylamino)-3-oxoprop-1-en-1-yl)-7-(2-methoxyethyl)-7H-pyrrolo[2,3-d]pyrimidin-5-yl)ethynyl)-4-methylphenyl)-3-(trifluoromethyl)benzamide] | minimal inhibition | potently inhibited | minimal inhibition | – | greatly increased | – | induction of blebbing | did not significantly increase membrane blebs | did not produce blebbing | marked increase in blebbing | – | – |
| Cc1ccc(NC(=O)c2cccc(C(F)(F)F)c2)cc1C#Cc1nn(C2CCCC2)c2ncnc(N)c12 [compound 6, N-(3-((4-amino-1-cyclopentyl-1H-pyrazolo[3,4-d]pyrimidin-3-yl)ethynyl)-4-methylphenyl)-3-(trifluoromethyl)benzamide] | – | – | – | – | – | – | – | – | – | – | no change in labeling | ~ 5 fold |
